Results published in ChEMBL document CHEMBL1124184, “Dopamine autoreceptor agonists as potential antipsychotics. 1. (Aminoalkoxy)anilines” (J Med Chem, 1988).
Active and inactive are the calls of the source. No cut-off for these calls is given here.

What was measured:
[1] = tested on: Rattus norvegicus; experiment: Inhibition of dopamine neuronal firing in the anesthetized rats after ip administration at a dose 2.5 mg/kg; assay type: functional; settings: route intraperitoneal
How it was run: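 Zona compacta DA cells of substantia nigra recorded extracellularly in chloral-anesthetized rats, identified by waveform and firing pattern, with recording sites confirmed histologically. Drug given at 2.5 mg/kg ip via an indwelling catheter. Baseline was the mean rate over the 2 min before injection. Effect was the mean over the 1-min period of maximal inhibition.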

[2] = tested on: Rattus norvegicus; experiment: Inhibition of locomotor activity in rats after peroral administration of the compound.; assay type: functional; settings: po
[3] = tested on: Rattus norvegicus; experiment: Inhibition of locomotor activity in rats, after sc injection after dosing for a period of 30 min; assay type: functional; settings: 0.5 h
[4] = tested on: Rattus norvegicus; experiment: Reversal of 6-OHDA-induced depression in rats, after sc injection after dosing for a period of 30 min; assay type: functional; settings: 0.5 h
How it was run: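 Rats pretreated at least one month earlier with 6-OHDA (200 μg icv) plus pargyline (50 mg/kg ip) and desmethylimipramine (25 mg/kg ip), giving about 90% brain DA depletion checked in representative animals. Test drug given sc; locomotor activity recorded for 30 min starting immediately after dosing.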

[5] = tested on: Rattus norvegicus; experiment: Reversal of reserpine induced depression in rats, after sc injection after dosing for a period of 30 min; assay type: functional; settings: 0.5 h
How it was run: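 Normal rats given reserpine 5 mg/kg 24 h before testing, then test drug sc. Locomotor activity recorded for 30 min starting immediately after dosing. Locomotor stimulation read as reversal of reserpine-induced depression.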

[6] = tested on: Monkey; experiment: Effect on Inhibition of Sidman avoidance in squirrel monkeys when administered orally; assay type: functional; settings: in Saimiri, po
How it was run: (§1)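 Sidman avoidance in mature squirrel monkeys; oral dosing at three doses, four animals per dose; ED50 with SEM derived from the dose-response.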

[7] = tested on: Rattus norvegicus; experiment: Inhibition of accumulation of DOPA in rat striatum, after intraperitoneal administration.; assay type: functional; settings: ip
How it was run: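 Rats dosed ip 1 h before sacrifice; GBL (750 mg/kg ip) and NSD 1015 (100 mg/kg ip) given 30 and 25 min before sacrifice. Striatal DOPA measured by HPLC with electrochemical detection. ED50 is the dose giving half-maximal decrease in DOPA formation, from three to five dose levels with four to five rats per group.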

[8] = tested on: Monkey; experiment: Effect on Inhibition of Sidman avoidance in squirrel monkeys was determined; assay type: functional; settings: in Saimiri; how it was run: as §1
[9] = tested on: Monkey; experiment: Effect on EPS liability in squirrel monkeys sensitized to haloperidol at 2.5 mg/kg; A=Active; assay type: functional, organism-based; parameters: dose 2.5 mg/kg; settings: Cercopithecidae

| SMILES | inhibition in vivo at 2.5 mg/kg [1] [%] | ED50 [2] [mg/kg] | ED50 [3] [mg/kg] | ED50 [4] [mg/kg] | ED50 [5] [mg/kg] | ED50 [6] [mg/kg] | ED50 [7] [mg/kg] | ED50 [8] [mg/kg] | EPS [9] |
| --- | --- | --- | --- | --- | --- | --- | --- | --- | --- |
| CCCN(CCCOc1cccc(N)c1)CCc1ccccc1 | 8 | > 30 | – | – | – | – | – | – | – |
| Nc1cccc(OCCCN2CCN(c3ccccc3)CC2)c1 | 85 | 10.3 | 1.8 | > 30 | > 30 | 8.5 | 12 | – | – |
| CCCN1CCC[C@H](c2cccc(O)c2)C1 | 100 | > 30 | 8.8 | 0.6 | – | – | 7.2 | – | – |
| Nc1cccc(OCCCN2CC=C(c3ccccc3)CC2)c1 | 89 | 12.1 | 0.35 | 0.13 | > 30 | – | 7 | – | – |
| CN1CCc2cccc3c2[C@H]1Cc1ccc(O)c(O)c1-3 [APOMORPHINE] | 100 | > 30 | 0.021 | 0.006 | 0.096 | – | 0.3 | – | – |
| CNc1cccc(OCCCN2CCN(c3ccccc3)CC2)c1 | 7 | 9.4 | – | – | – | – | – | – | – |
| CN(C)c1cccc(OCCCN2CCN(c3ccccc3)CC2)c1 | 21 | 9.2 | – | – | – | – | – | – | – |
| Nc1cccc(OCCCN2CCN(c3ccccn3)CC2)c1 | 46 | 9.2 | – | – | – | – | – | – | – |
| C1=C(c2ccccc2)CCN(CCCCc2c[nH]c3ccccc23)C1 | 100 | 4.8 | 0.64 | 0.4 | > 30 | – | 2.2 | – | – |
| CSc1ccc2c(c1)N(CCC1CCCCN1C)c1ccccc1S2 (stereo not given) [THIORIDAZINE] | – | – | – | – | – | – | – | 3.9 | Active |
